Test results reported in ChEMBL document CHEMBL1166017, “Alpneumines A-H, new anti-melanogenic indole alkaloids from Alstonia pneumatophora” (Bioorg Med Chem, 2010).
Calls of active or inactive are those of the source. The calls are words filed in the database; no cut-off is given here.

Experiments:
[1] = molecular target: T1, Tyrosinase (Agaricus bisporus, UniProt O42713); test: Inhibition of mushroom tyrosinase
T1 sequence (O42713 whole entry): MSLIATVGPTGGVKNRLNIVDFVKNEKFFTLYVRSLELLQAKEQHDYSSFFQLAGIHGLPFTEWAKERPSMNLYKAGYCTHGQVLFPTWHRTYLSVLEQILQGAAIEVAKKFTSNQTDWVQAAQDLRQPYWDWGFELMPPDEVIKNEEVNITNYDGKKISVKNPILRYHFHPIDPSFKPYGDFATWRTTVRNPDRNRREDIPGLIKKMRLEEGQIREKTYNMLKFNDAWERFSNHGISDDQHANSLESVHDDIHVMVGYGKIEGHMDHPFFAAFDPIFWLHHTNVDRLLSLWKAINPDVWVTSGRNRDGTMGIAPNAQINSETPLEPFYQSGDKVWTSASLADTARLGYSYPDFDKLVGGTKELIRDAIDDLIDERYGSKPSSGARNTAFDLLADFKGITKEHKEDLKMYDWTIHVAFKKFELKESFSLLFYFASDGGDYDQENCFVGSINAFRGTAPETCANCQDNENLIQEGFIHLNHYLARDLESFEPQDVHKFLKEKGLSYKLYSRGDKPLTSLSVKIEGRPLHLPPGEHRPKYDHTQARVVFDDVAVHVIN

[2] = system: B16; test: Antimelanogenic activity in mouse B16 cells assessed as decrease in intracellular melanin level at IC50 after 4 days; type: functional; design: scale not given: the % may be the effect or the level left
[3] = system: B16; test: Antimelanogenic activity in mouse B16 cells assessed as decrease in intracellular melanin level after 4 days; type: functional, cell-based; conditions: B16, 96 h
Summary of the method: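 B16 cells in DMEM with 10% FBS and penicillin/streptomycin, seeded at 5000 cells/well and preincubated 24 h at 37 °C in 5% CO2. Cultured with IBMX (100 µM) with or without sample at 6.3–100 µM for 48 h, then in fresh medium under the same conditions for a further 48 h. Cells dissolved in 1 N NaOH at 90 °C for 1 h. Relative melanin read at 400 nm. Arbutin was the positive control.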

[4] = system: B16; test: Cytotoxicity against mouse B16 cells assessed as cell viability after 4 days by MTT assay; type: cell-based; conditions: b16, 96 h
Summary of the method: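 B16 cells were cultured as for the melanin assay: IBMX 100 µM and sample at 6.3–100 µM for 4 days. MTT (5 mg/mL solution) was added for 2 h, and the formazan was dissolved in DMSO. Absorbance was read at 550 and 700 nm. Viability was taken from the absorbance difference between samples and controls, in triplicate.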

[5] = system: B16; test: Inhibition of tyrosinase expression in mouse B16 cells after 1 hr by Western blotting; type: functional, cell-based
Summary of the method: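 B16 cells were treated with sample at 50 and 75 µM plus 0.1 mM IBMX, then lysed. Lysates were run on 7.5% SDS–PAGE and transferred to PVDF, which was blocked 1 h in 5% skim milk. Anti-tyrosinase (1:2000) was applied overnight and anti-β-actin (1:2000) for 1 h, followed by HRP-conjugated secondary IgG.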

## COC(=O)[C@@]12CO[C@@]3(O)[C@H]1CCN1CC[C@H]3[C@@H]1c1c2[nH]c2ccccc12 [ALPNEUMINE F]
[1]
  IC50: > 100 µM

## COC(=O)C1=C2Nc3c(O)cccc3[C@]23CCN2C[C@H](C(C)=O)[C@H]1C[C@@H]23 [ALPNEUMINE B]
[1]
  IC50: > 100 µM

## CC[C@]12CCCN3CCc4c(n(c5ccccc45)[C@@](O)(C(=O)OC)C1)[C@@H]32 [VINCAMINE]
[2]
  Activity: <50%
[3]
  IC50: 68.9 µM

## COC(=O)C1=C2Nc3c(O)cccc3[C@]23CC[N+]2([O-])C[C@H](C(C)=O)[C@H]1C[C@H]32 (some centres not stated) [ALPNEUMINE A]
[1]
  IC50: > 100 µM

## COC(=O)C1=C2Nc3ccccc3[C@]23CCN2C[C@@H](C(C)=O)[C@H]1C[C@@H]23 [ALPNEUMINE E]
[1]
  IC50: > 100 µM
[3]
  IC50: 71.4 µM

## COC(=O)C1=C2Nc3ccccc3[C@]23CC[N+]2([O-])C[C@H](C(C)=O)[C@H]1C[C@H]32 (some centres not stated) [ALPNEUMINE C]
[1]
  IC50: > 100 µM

## COC(=O)C1=C2Nc3c(O)cccc3[C@]23CCN2C[C@@H](C(C)=O)[C@H]1C[C@@H]23 [ALPNEUMINE D]
[1]
  IC50: > 100 µM

## CC[C@@]12C=C(C(=O)OC)n3c4c(c5ccccc53)CCN(CCC1)[C@H]42 [APOVINCAMINE]
[2]
  Activity: <50%
[3]
  IC50: 49.8 µM

## CC[C@]12CCC[N+]3([O-])CCc4c(n(c5ccccc45)[C@@](O)(C(=O)OC)C1)[C@H]23 (some centres not stated) [ALPNEUMINE G]
[1]
  IC50: > 100 µM
[2]
  Activity: <50%
[3]
  IC50: 58.3 µM
[4]
  Activity: Dose-dependent effect
[5]
  Activity: Active

## COC(=O)[C@@]12COCC[C@H]3[C@@H]1CC[N@+](C)([O-])[C@H]3c1c2[nH]c2ccccc12 [ALPNEUMINE H]
[1]
  IC50: > 100 µM
